{"source": "BindingDB's records for doi:10.1021/jm0309203", "about": "(University of Bath, 2003)", "key": {"Mu-type opioid receptor": {"target": "Mu-type opioid receptor (Homo sapiens, UniProt P35372)", "sequence (P35372 whole entry)": "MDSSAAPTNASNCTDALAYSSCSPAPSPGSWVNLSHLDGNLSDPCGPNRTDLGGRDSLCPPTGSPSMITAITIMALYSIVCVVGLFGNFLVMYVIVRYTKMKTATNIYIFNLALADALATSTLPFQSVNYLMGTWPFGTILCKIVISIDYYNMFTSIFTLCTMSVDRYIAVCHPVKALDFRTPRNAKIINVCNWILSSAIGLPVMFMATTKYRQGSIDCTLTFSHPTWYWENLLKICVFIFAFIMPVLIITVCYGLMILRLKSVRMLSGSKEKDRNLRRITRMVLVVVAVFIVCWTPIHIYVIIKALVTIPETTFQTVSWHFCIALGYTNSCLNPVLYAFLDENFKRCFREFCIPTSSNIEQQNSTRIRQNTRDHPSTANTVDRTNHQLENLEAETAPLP", "assay": "Binding affinity against cloned human Opioid receptor mu 1 transfected into chinese hamster ovary cells using [3H]DAMGO as radioligand", "in_short": "(§1)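 Competition binding in CHO cells transfected with cloned human opioid receptors, using [3H]DAMGO (μ), [3H]Cl-DPDPE (δ) and [3H]U69,593 (κ) as displaced radioligands. Hill slopes were examined. Data are averages of two experiments, each run in triplicate.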"}, "[1]": {"target": "Delta-type opioid receptor (Homo sapiens, UniProt P41143)", "sequence (P41143 whole entry)": "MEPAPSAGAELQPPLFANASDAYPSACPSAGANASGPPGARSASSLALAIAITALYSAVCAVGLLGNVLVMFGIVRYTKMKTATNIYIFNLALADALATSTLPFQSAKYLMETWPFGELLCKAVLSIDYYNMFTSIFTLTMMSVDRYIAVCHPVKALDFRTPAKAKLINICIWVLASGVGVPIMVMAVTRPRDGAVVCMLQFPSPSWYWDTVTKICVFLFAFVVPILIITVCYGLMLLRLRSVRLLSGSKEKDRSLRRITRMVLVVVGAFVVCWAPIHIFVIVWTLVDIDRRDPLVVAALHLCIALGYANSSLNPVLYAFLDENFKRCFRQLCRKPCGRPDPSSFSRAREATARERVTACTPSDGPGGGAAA", "assay": "Binding affinity against cloned human Opioid receptor delta 1 transfected into chinese hamster ovary cells using [3H]Cl-DPDPE as radioligand", "in_short": "as §1"}}}
{"smiles": "NC(=Nc1ccc2[nH]c3c(c2c1)C[C@@]1(O)C2Cc4ccc(O)c5c4[C@@]1(CCN2CC1CC1)[C@H]3O5)NCc1ccccc1", "note": "[7-benzylamino(imino)methylamino-22-cyclopropylmethyl-14-oxa-11,22-diazaheptacyclo[13.9.1.01,13.02,21.04,12.05,10.019,25]pentacosa-4(12),5(10),6,8,15,17,19(25)-heptaene-2,16-diol]", "values": [{"measurement": "Ki", "setting": "Mu-type opioid receptor", "value": 10, "unit": "nM"}]}
{"smiles": "CCCNC(=Nc1ccc2[nH]c3c(c2c1)C[C@@]1(O)C2Cc4ccc(O)c5c4[C@@]1(CCN2CC1CC1)[C@H]3O5)NCC1CC1", "note": "[22-cyclopropylmethyl-7-cyclopropylmethylamino(propylimino)methylamino-14-oxa-11,22-diazaheptacyclo[13.9.1.01,13.02,21.04,12.05,10.019,25]pentacosa-4(12),5(10),6,8,15,17,19(25)-heptaene-2,16-diol]", "values": [{"measurement": "Ki", "setting": "[1]", "value": 15, "unit": "nM"}]}
